Source: PubChem BioAssay (several laboratories)
NR2E3 ag-1: activates human NR2E3 receptor; Q9Y5X4; CHO-S Gal4-NCOR/VP16-NR2E3 two-hybrid, luciferase; inhibition of corepressor binding, % at 3.98 µM; 360,000 tested, 0.35% active;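 active = inhibition above the mean of all tested compounds plus 3 SD, cut at about 70% in these data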;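 also: 0% = DMSO with NR2E3 transfected cells and 100% = cells lacking NR2E3 construct; higher means lower luciferase signal from less NR2E3 corepressor binding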
PKA-R1A activ: activates the PKA-R1A holoenzyme complex; P00514+P68181; PKA-R1A dissociation, Cy5-IP20 fluorescence polarization; scaled: DMSO 0%, 113 µM cGMP 100%; activation, % at 11.4 µM; 340,000 tested, 0.083% active; AID 504707;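 active = percent activation above the mean of all tested compounds plus 3 SD, cut at about 19% in these data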;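 also: higher means more PKAc released from R1A so a rise in polarization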
Rev-erbA mod: Rev-erb alpha (human) modulation; Rev-erbα–FITC-DNA binding, fluorescence polarization, 90 min; activity, % at 10 µM; 370,000 tested, 0.79% active;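 active = activity above about 14%, limit read from the data; passing the limit was not always enough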;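 also: 0% = DMSO wells with 35 nM protein and 100% = DMSO wells with 750 nM protein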
Target sequence (P20393 whole entry, looked up): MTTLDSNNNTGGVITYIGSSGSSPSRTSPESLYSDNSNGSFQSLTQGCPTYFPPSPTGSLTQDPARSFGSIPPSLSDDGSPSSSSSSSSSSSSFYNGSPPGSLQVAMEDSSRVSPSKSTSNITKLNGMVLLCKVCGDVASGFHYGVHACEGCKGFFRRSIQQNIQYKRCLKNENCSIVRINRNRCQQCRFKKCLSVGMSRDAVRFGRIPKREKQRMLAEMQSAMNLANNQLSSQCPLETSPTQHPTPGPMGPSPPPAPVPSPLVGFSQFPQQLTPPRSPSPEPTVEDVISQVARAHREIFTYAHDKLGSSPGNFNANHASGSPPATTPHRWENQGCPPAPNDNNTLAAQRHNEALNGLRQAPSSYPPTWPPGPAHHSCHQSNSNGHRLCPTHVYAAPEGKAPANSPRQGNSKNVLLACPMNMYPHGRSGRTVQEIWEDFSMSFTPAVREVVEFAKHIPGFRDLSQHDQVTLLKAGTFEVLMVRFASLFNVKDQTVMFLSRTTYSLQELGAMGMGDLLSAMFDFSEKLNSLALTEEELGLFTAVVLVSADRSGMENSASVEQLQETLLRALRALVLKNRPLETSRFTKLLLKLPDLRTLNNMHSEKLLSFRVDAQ
PKA-R2B act: activates the human PKA-R2B holoenzyme complex | AID 504700 | activation, % at 11.4 µM | 340,000 tested, 0.079% active | P22694+P31323 | PKA-R2B holoenzyme dissociation, Cy5-IP20 fluorescence polarization; R2B truncated from residue 108, S112A mutant; 0% DMSO only, 100% 113 µM cGMP;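 active = activation above a cutoff set at the mean over all compounds plus 3 SD, cut at about 18% in these data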;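 also: higher means more holoenzyme dissociation and a rise in polarization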
NR2E3 ag-2: agonists of human nuclear receptor NR2E3; Q9Y5X4; GST-NR2E3/biotin-RetCOR TR-FRET, 1536-well; inhibition of corepressor binding, % at 4.78 µM; 320,000 tested, 0.12% active; AID 2300;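 active = percent inhibition above the cutoff of mean plus 3 SD of all tested compounds, set per screening campaign, cut at about 20% in these data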;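 also: 0% = DMSO wells and 100% = biotin wells as full block of FRET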
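Test system – NR2E3–RetCOR corepressor complex · Quantity – NR2E3 fusion 1.35 nM · Buffer or medium – Tris pH 7.5 · Incubation – Compound–protein incubation for 5 h at 4 °C · Technique – TR-FRET, Eu(K)-anti-GST donor, streptavidin-D2 acceptor, ex 340, em 617/671 nm · Evaluation – percent inhibition of 671/617 nm emission ratio versus biotin and DMSO controls · Plate – 1536-well format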
PG9 Ab binder: small molecules binding HIV-1 gp120 antibody PG9 | TR-FRET gp120-PG9 antibody binding | inhibition, % at 6.7 µM | 360,000 tested, 0.43% active; in the data active = inhibition above about 8.5%
NR2E3 ag confirm: NR2E3 agonism confirmed in two-hybrid assay | AID 624378 | CHO-S mammalian two-hybrid NR2E3-NCOR, luciferase luminescence | shares compounds with NR2E3 ag-1 | inhibition, % at 3.98 µM | 2,300 tested, 51% active;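 active = average inhibition above a cutoff equal to the mean inhibition of all tested compounds plus one SD, cut at about 70% in these data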;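 also: 0% = DMSO in NR2E3 cells and 100% = DMSO in cells lacking NR2E3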
VP16 counter: reduces GAL4-VP16 reporter signal in NR2E3 counterscreen; shares compounds with NR2E3 ag-1; CHO-S GAL4-VP16 luciferase reporter, luminescence; inhibition, % at 3.98 µM; 2,300 tested, 29% active; AID 624379;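 active = mean inhibition above a cutoff equal to the average over all tested compounds plus one standard deviation, cut at about 70% in these data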;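 also: luciferase from a UAS reporter driven by GAL4-VP16 transactivation; 0% = DMSO with VP16-transfected cells and 100% = DMSO with cells lacking VP16; higher means less reporter light so more repression of VP16 activity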
* = called active by the depositor; / = no result given. Sampled rows, rich in hits. Any-hit rate of the full collection: about 1.6%.

SMILES	NR2E3 ag-1	PKA-R1A activ	Rev-erbA mod	PKA-R2B act	NR2E3 ag-2	PG9 Ab binder	NR2E3 ag confirm	VP16 counter
O=C(Nc1cc(C(F)(F)F)ccc1N1CCOCC1)c1ccco1	103*	9	-3	2	0	-1	-1	2
Cc1cc(-c2n[nH]c(=S)n2N=Cc2ccc(-c3ccccc3)cc2)n[nH]1	/	/	7	/	/	/	/	/
COC(=O)C1CN(Cc2cn(CCC3OCCO3)nn2)CCS(=O)(=O)N1Cc1ccc(OC)cc1 (configuration not stated)	/	/	0	/	/	/	/	/
C=CCN(CC=C)C(=S)NC(=O)c1ccc([N+](=O)[O-])cc1	66	-9	4	-16	3	-1	-6	-10
Nc1[nH]c(C(=O)c2ccccc2)c(-c2ccccc2)c1C(=O)NCCc1c[nH]c2ccccc12	/	/	0	/	/	-1	/	/
C=CC[C@@]1(c2ccccc2)Oc2ccccc2-c2nc3ccccc3nc21	/	/	7	/	/	/	/	/
Cc1cccc(-n2c(SCN3C(=O)c4ccccc4C3=O)nc3ccccc3c2=O)c1	/	/	17	/	/	-1	/	/
C=CCN(C)CC#Cc1ccc(OC)cc1	/	/	-1	/	/	/	/	/
CCOc1ccc(-c2nc(CSCC(=O)NCCCN3CCCC3=O)c(C)o2)cc1	60	7	-2	0	0	-1	64	36
O=C(C1CCC(CNS(=O)(=O)c2cccc3nsnc23)CC1)N1CC=C(c2ccccc2)CC1 (configuration not stated)	50	-2	-2	3	2	0	88*	56
COc1cnc(-c2ccccn2)nc1N(C)C	63	0	-9	3	1	-3	52	-13
CCC(=O)Nc1ccc(F)c(Cl)c1	-8	-7	-1	-18	2	0	/	/
Nc1cc(S(=O)(=O)Nc2cc(Cl)ccc2Cl)ccc1N1CCOCC1	53	2	3	-15	-3	-1	38	47
COc1ccccc1N1CCN(c2ccc3cc(S(=O)(=O)N4CCCCC4)ccc3n2)CC1	-3	-1	-8	6	-2	-4	/	/
COc1ccccc1N1C(=O)C2C(C(=O)c3ccccc3)=NN(c3ccccc3)C2C1=O (configuration not stated)	11	4	-1	4	2	0	/	/
CC(C)(C)OC(=O)n1ccc2ccc(-c3ccc4cc[nH]c4c3)cc21	/	/	3	/	/	/	/	/
CCCOc1ccc(CSc2nc3ccccc3[nH]2)cc1	74*	-25	3	-8	5	-1	74*	44
COC(CNC(=O)[C@H](Cc1ccccc1)NCC(=O)NC1CCCCC1)OC	/	/	0	/	/	/	/	/
CC(C)(C)C(=O)Nc1cc2nn(-c3ccccc3)nc2cc1Cl	92*	1	1	6	/	1	75*	55
CCCN(CCC)c1nc(-c2ccccn2)nc2ccccc12	104*	1	-4	-10	/	-1	99*	85*
COc1ccc(NS(=O)(=O)c2ccc(N3CCOCC3)c(N)c2)cc1	85*	-4	-6	-10	4	0	90*	78*
CC(=O)N1CCN(C(=O)CCn2nnc3ccccc32)CC1	/	/	-1	/	/	/	/	/
Cc1nnc(N/N=C/c2ccc(Br)cc2)n1N	57	-4	1	5	1	-4	-7	6
Cc1ccc(C)c(S(=O)(=O)/N=C2\C=C(NS(=O)(=O)c3ccccc3)C(=O)c3ccccc32)c1	19	-2	-5	-3	-2	0	/	/
COc1ccc(OC)c(-c2cc(C(=O)Nc3c(C)n(C)n(-c4ccccc4)c3=O)no2)c1	51	-7	0	-16	-2	-4	13	21
SMILES	NR2E3 ag-1	PKA-R1A activ	Rev-erbA mod	PKA-R2B act	NR2E3 ag-2	PG9 Ab binder	NR2E3 ag confirm	VP16 counter
CCOc1ccc2nc(NC(=O)C3CCN(c4cnccn4)CC3)sc2c1	53	2	-2	-6	0	0	54	11
O=C1CCCN1c1ccc(S(=O)(=O)NCCOc2ccccc2)cc1	57	4	2	-5	-2	1	0	22
Cc1nc2c(C(=O)NCCC(C)C)c[nH]n2c(=O)c1Cc1ccccc1F	100*	-6	-1	-12	-1	-1	86*	58
CCN(CC)CC(C)(C)C(=O)/C=C/c1ccc(/C=C/C(=O)C(C)(C)CN(CC)CC)cc1	103*	-2	2	-3	/	-1	96*	56
Cc1ccc(C(=O)Nc2sc3c(c2C(=O)NCc2ccco2)CCCC3)cc1	-53	8	1	2	-5	3	/	/
COC(=O)c1cc2sccc2n1Cc1nc(-c2ccc(OC)cc2)oc1C	-11	11	1	4	-2	-2	/	/
N#Cc1cccc(OC[C@@H](O)CN2CCC(C(O)(c3ccccc3)c3ccccc3)CC2)c1	/	/	1	/	/	/	/	/
O=C(Cc1ccc(Br)cc1)Nc1ncc([N+](=O)[O-])s1	72*	3	-10	-4	1	-1	97*	60
O=S1(=O)c2ccc(Br)cc2OC[C@@H](Cc2ccccc2)N1Cc1cn(CCC2OCCO2)nn1	/	/	5	/	/	/	/	/
COc1ccc(/C=C2\CC3(OC(=O)C4CCCC4)CCCN2C3)cc1 (configuration not stated)	/	/	1	/	/	/	/	/
O=C(NCc1ccco1)c1cccc(NC(=O)c2ccccc2)c1	50	-23	3	3	-3	-1	23	22
Cc1noc(C)c1COC(=O)c1cccc(S(=O)(=O)N2CCCCCC2)c1	62	-5	-1	6	-1	0	45	58
Cc1cc(/C=C2/SC(=S)N(c3cccc(Cl)c3)C2=O)c(C)n1-c1cccnc1	63	1	-1	-11	1	-1	53	66
COc1ccc(C(=O)Cn2c(C(C)=O)nc3ccccc32)cc1	63	4	-5	9	/	0	15	8
Cc1c(C(=O)NCc2ccc(C(C)C)cc2)sc(=O)n1Cc1ccc(S(=O)(=O)N(C)C)cc1	74*	/	-2	/	/	1	87*	80*
CCCCCC[C@H](CC)CN(C(=O)Oc1ccccc1)c1ccccc1	/	/	-1	/	/	/	/	/
COc1ccc(CCNc2c(C)c(C)nc3ncnn23)cc1	93*	8	-5	-7	1	0	94*	75*
CNc1cc(OC)c(C(=O)N[C@@H]2CCN(Cc3ccccc3)[C@@H]2C)cc1Cl	/	/	-1	/	/	/	/	/
